These results are taken from ChEMBL document CHEMBL1157674, “Nanomolar affinity, iminosugar-based chemical probes for specific labeling of lysosomal glucocerebrosidase” (Bioorg Med Chem, 2010).

The term Ki denotes the equilibrium dissociation constant of an inhibitor or competing ligand from its target. Lower therefore signals tighter binding. In general, IC50 refers to the concentration at which inhibition is half-maximal. A high value points to a need for much substance.

Assay [1] in a line: Displacement of PNPG from almond beta-glucosidase by UV spectroscopy. Details: species or system Prunus dulcis. In outline:
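Almond β-glucosidase with p-nitrophenyl β-D-glucopyranoside (0.2–5 mM) in 0.1 M acetate buffer pH 5.0, 150 µL wells. After 15 min at 37 °C, p-nitrophenol read at 405 nm. Ki derived by varying both inhibitor and substrate concentrations.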

Assay [2] addresses T1, Lysosomal acid glucosylceramidase (Homo sapiens, UniProt P04062).
T1 sequence (P04062 whole entry): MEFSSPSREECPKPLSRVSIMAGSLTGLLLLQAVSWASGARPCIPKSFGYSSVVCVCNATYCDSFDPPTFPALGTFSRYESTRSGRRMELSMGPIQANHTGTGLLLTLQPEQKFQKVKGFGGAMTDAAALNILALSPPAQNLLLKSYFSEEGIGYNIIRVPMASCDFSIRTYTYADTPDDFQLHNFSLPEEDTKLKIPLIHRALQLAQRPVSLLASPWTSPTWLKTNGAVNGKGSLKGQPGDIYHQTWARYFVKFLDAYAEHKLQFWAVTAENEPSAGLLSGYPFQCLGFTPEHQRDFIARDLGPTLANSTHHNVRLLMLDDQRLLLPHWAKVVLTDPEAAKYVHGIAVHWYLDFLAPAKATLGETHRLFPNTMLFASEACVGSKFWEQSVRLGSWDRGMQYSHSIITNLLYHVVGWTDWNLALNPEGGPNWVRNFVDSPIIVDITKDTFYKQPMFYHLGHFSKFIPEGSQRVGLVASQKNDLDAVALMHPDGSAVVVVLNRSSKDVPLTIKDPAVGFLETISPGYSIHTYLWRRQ
As to the kind of experiment: Displacement of 4-methylumbelliferyl from human GBA by fluorimetry.

The target of the next assay is T2, Beta-glucosidase (Homo sapiens, UniProt Q9HCG7).
T2 sequence (Q9HCG7 whole entry): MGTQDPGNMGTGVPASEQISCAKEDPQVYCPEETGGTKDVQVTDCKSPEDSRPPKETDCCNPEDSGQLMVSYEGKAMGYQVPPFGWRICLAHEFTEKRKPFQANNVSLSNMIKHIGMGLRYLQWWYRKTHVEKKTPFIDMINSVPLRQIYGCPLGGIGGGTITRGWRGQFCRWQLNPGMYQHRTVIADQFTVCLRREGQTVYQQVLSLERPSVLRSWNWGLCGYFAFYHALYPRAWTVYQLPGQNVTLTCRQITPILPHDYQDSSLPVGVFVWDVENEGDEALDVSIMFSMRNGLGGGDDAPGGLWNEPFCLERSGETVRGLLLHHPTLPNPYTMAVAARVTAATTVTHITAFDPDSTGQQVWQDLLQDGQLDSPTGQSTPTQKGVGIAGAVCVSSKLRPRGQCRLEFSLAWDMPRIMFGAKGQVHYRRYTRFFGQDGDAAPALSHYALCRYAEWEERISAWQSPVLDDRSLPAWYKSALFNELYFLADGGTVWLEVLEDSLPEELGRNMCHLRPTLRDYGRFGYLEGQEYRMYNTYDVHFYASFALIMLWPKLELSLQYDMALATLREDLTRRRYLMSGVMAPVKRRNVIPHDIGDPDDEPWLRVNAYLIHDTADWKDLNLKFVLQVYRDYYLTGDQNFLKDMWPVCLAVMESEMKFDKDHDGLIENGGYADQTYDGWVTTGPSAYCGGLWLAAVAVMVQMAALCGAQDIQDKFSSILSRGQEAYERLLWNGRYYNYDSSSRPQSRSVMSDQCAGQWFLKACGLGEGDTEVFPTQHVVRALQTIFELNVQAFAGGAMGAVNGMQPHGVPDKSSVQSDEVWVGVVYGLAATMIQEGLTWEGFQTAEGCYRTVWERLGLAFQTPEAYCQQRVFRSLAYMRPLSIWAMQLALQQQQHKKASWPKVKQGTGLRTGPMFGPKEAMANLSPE
The assay can be described thus: Displacement of 4-methylumbelliferyl from non-lysosomal GBA2 by fluorimetry.

Assay [3] deals with T3, Lysosomal acid glucosylceramidase (Homo sapiens) (UniProt P04062).
T3 sequence (whole entry): T1 sequence (P04062 whole entry)
As to the kind of experiment: Binding affinity to human GBA at 10 uM by fluorescence assay. In outline:
(§1)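 Ceredase (human placental GBA) photolabeled in 50 µL with probe at 10, 5, 3, 1, 0.5 or 0.1 µM in 50 mM HEPES pH 6.1. UV 366 nm, 30 min, 4 °C. Then CuSO4/TCEP click with fluorescein-N3 for 16 h at 4 °C, denaturation at 95 °C, SDS–PAGE and fluorescence scanning.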

In assay [4] the target is T3, Lysosomal acid glucosylceramidase (Homo sapiens). The assay can be described thus: Binding affinity to human GBA at 0.1 uM by fluorescence assay. In outline: as §1
For assay [5] the target is unchanged. The assay can be described thus: Displacement of deoxynojirimycin from human GBA at 5 uM by fluorescence assay. In outline:
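Competition labeling: Ceredase with probe plus 0, 0.5, 5 or 25 µL of 1 mM deoxynojirimycin stock in 50 µL, 50 mM HEPES pH 6.1. UV irradiation at 366 nm for 30 min at 4 °C, then fluorescein-N3 click and SDS–PAGE fluorescence read-out.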

The target is the same in assay [6]. The assay can be described thus: Binding affinity to GBA in human HeLa cell extract at 3 uM by fluorescence assay. The assay is classed as cell-free. In outline: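 300 ng Ceredase with increasing HeLa cell lysate (0.5 mg/mL stock; 0–40 µL) in 50 mM HEPES pH 6.1 with probe. UV 366 nm, 30 min, 4 °C. Then fluorescein-N3 click, SDS–PAGE, fluorescence scan and silver stain. Lysate prepared from 2.5×10^5 PBS-washed cells by detergent extraction; protein measured by BCA.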

Assay [7] deals with Prunus dulcis. The assay can be described thus: Binding affinity to almond beta-glucosidase at 40 uM after 30 mins by fluorescence assay. In outline:
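Almond β-glucosidase from a 1 mg/mL stock, with probe added from a 1 mM stock in 5% DMSO/water, in 50 mM HEPES, 150 mM NaCl, pH 7.4. UV irradiation at 366 nm for 30 min at 4 °C; a non-irradiated control was kept dark. Then CuSO4/TCEP click with fluorescein-N3 for 1 h at rt. SDS–PAGE, fluorescence scan, then silver stain.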

Assay [8] has as its system Prunus dulcis. As to the kind of experiment: Binding affinity to almond beta-glucosidase expressed in Escherichia coli BL21 (DE3) at 40 uM by fluorescence assay. In outline:
(§2)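 E. coli BL21(DE3) lysate (1 mg/mL protein by BCA) spiked with varying amounts of almond β-glucosidase. Probe added as 4 or 10 µL of a 1 mM stock in 100 µL, in HEPES/NaCl pH 7.4. Photolabeling at 366 nm, 30 min, 4 °C, then fluorescein-N3 click. SDS–PAGE with fluorescence scan and silver stain.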

In assay [9] the test system is Prunus dulcis. As to the kind of experiment: Binding affinity to almond beta-glucosidase expressed in Escherichia coli BL21 (DE3) at 100 uM by fluorescence assay. In outline: as §2
In assay [10] the target is T3, Lysosomal acid glucosylceramidase (Homo sapiens). The assay can be described thus: Binding affinity to human GBA at 0.1 to 10 uM by fluorescence assay. In outline:
as §1

Assay [11] can be described thus: Inhibition of Agrobacterium sp. beta-glucosidase.

Activity calls are given as the source filed them. The calls are words filed in the database; no cut-off is given here.

`OC[C@H]1NC[C@H](O)[C@@H](O)[C@@H]1O` [DUVOGLUSTAT]: in [1], the affinity, expressed as Ki, was 167000 nM.
Take `C#CCOc1ccc(C(=O)c2ccc(C(=O)NCCCN3C[C@H](O)[C@@H](O)[C@H](O)[C@H]3CO)cc2)cc1`: the IC50 in assay [2] amounted to 350 nM; on Beta-glucosidase it was 20 nM. The same molecule registered a Ki in assay [1] of 1300 nM. For the same molecule, the result in assay [3], in assay [5] and in assay [6] was Active. For the same molecule, the result in assay [4] was inactive.
Turning to `C#CCOc1ccc(C(=O)c2ccc(O[C@@H]3O[C@H](CO)[C@@H](O)[C@H](O)[C@H]3O)cc2)cc1`, the affinity in assay [1], expressed as Ki, was 588000 nM. Besides, the outcome (with Prunus dulcis [7]; in the assay on Prunus dulcis [8]; in the assay on Prunus dulcis [9]; in [3]; in assay [5]) was Active. The outcome in assay [4] was inactive.
On to `C#CCOc1ccc(C(=O)CCC(=O)NCCCN2C[C@H](O)[C@@H](O)[C@H](O)[C@H]2CO)cc1`, for which the results for the IC50 (in assay [2]; on Beta-glucosidase) were 1650 nM and 75 nM, respectively. In assay [1], this molecule had an inhibition constant (Ki) of 6400 nM. The result in assay [10] was inactive. In addition, the result in assay [5] was Active.
Consider `CN(C)c1cccc2c(S(=O)(=O)NC[C@H]3N[C@H](CO)[C@@H](O)[C@@H]3O)cccc12`, for which, in assay [11], the Ki was found to be 2 nM.
Consider `C#CCOc1ccc(C(=O)c2ccc(O)cc2)cc1`, for which, in the assay on Prunus dulcis [9], the outcome was Active.
